From ChEMBL document CHEMBL1127616, “Synthesis, structural characterization, and antitumor properties of a novel class of large-ring platinum(II) chelate complexes incorporating the cis-1,4-diaminocyclohexane ligand in a unique locked boat conformation” (J Med Chem, 1994)

Key:
L1210 [1] = experiment: Tested for in vitro growth inhibition against murine leukemia cell L1210DACH; assay type: functional, cell-based; settings: Mus musculus
L1210 [2] = experiment: Tested for in vitro growth inhibition against murine leukemia cell L1210DDP5; assay type: functional, cell-based; settings: Mus musculus
L1210 [3] = experiment: Tested for the ratio of number of survivors / total number after 60 days at the dose of 10 mg/kg per injection against murine L1210 Pt-resistant leukemia in experiment 2; assay type: functional, organism-based; settings: Mus musculus
Summary of the method: (§1)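 CD2F1 (Balb/c × DBA/2F1) mice, 18–22 g, randomized and inoculated IP with counted leukemia cells on day 0, then re-randomized. Three IP treatments, dissolved in 0.9% saline and dosed on average cage weight, with dose in mg/kg per injection across a full toxic-to-ineffective range. Median life span and %T/C were recorded. Survivors at 60 days were counted as cured and excluded from %T/C.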

L1210 [4] = experiment: Tested for the ratio of number of survivors / total number after 60 days at the dose of 10 mg/kg per injection against murine leukemia L1210 experiment 2; assay type: functional, organism-based; settings: Mus musculus; summary of the method: as §1
L1210 [5] = experiment: Tested for the ratio of number of survivors / total number after 60 days at the dose of 5.0 mg/kg per injection against murine L1210 Pt-resistant leukemia in experiment 2; assay type: functional, organism-based; settings: Mus musculus; summary of the method: as §1
L1210 [6] = experiment: Tested for the ratio of number of survivors / total number after 60 days at the dose of 5.0 mg/kg per injection against murine leukemia L1210 experiment 2; assay type: functional, organism-based; settings: Mus musculus; summary of the method: as §1
L1210 [7] = experiment: Tested for the ratio of number of survivors / total number after 60 days at the dose of 6.0 mg/kg per injection against murine L1210 Pt-resistant leukemia; assay type: functional, organism-based; settings: Mus musculus; summary of the method: as §1
L1210 [8] = experiment: Tested for median life span against solid tumor L1210 Pt-resistant leukemia at 10 mg/kg per injection in experiment 2; assay type: functional, organism-based; settings: Mus musculus
Summary of the method: (§2)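 CD2F1 mice weighing 18–22 g were inoculated IP with leukemia cells on day 0. Compounds in 0.9% saline were given IP in three injections, dosed by average cage weight, over a dose range from toxic to ineffective. Median life span was recorded, with cause of death assessed at necropsy and 60-day survivors counted as cured.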

L1210 [9] = experiment: Tested for the ratio of number of survivors / total number after 60 days at the dose of 6.0 mg/kg per injection against murine leukemia L1210 experiment 1; assay type: functional, organism-based; settings: Mus musculus; summary of the method: as §1
L1210 [10] = experiment: Tested for in vivo weight change against murine L1210 Pt-resistant leukemia at the dose of 6.0 mg/kg per injection; assay type: functional, organism-based; settings: Mus musculus
Summary of the method: (§3)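 Leukemia life-span assays used CD2F1 (Balb/c × DBA/2F1) mice weighing 18–22 g. Cells were inoculated IP on day 0, and compounds in 0.9% saline were given IP, dosed by average cage weight. Weight change is the difference in mean group weight between the last and first treatment days.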

L1210 [11] = experiment: Tested for in vivo weight change against murine L1210 leukemia at the dose of 10 mg/kg per injection in experiment 2; assay type: functional, organism-based; settings: Mus musculus; summary of the method: as §3
L1210 [12] = experiment: Tested for in vitro growth inhibition against murine leukemia cell L1210PtR4; assay type: functional, cell-based; settings: Mus musculus
L1210 [13] = experiment: Tested for median life span against solid tumor L1210 leukemia at 10 mg/kg per injection in experiment 2; assay type: functional, organism-based; settings: Mus musculus; summary of the method: as §2
L1210 [14] = experiment: Tested for median life span against solid tumor L1210 leukemia at 6.0 mg/kg per injection in experiment 1; assay type: functional, organism-based; settings: Mus musculus; summary of the method: as §2
L1210 [15] = experiment: Tested for in vitro growth inhibition against murine leukemia cell L1210S; assay type: functional, cell-based; settings: Mus musculus
L1210 [16] = experiment: Tested for the ratio of treated and control against solid tumor murine L1210 leukemia 5.0 mg/kg per injection in experiment 2; T/C; assay type: functional, organism-based; settings: Mus musculus
Summary of the method: (§4)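 Murine leukemia life span assay in CD2F1 (Balb/c × DBA/2F1) mice, 18–22 g, randomized, with IP tumor cell inoculation on day 0. Depending on the model, the inoculum was 1 × 10^4 cells with IP dosing on days 3, 7 and 11, or 1 × 10^6 cells with IP dosing on days 1, 5 and 9. Drug was given in 0.9% saline, mg/kg per injection, by average cage weight. Read-outs were median day of death and %T/C. Mice alive 60 days after treatment counted as cured and were excluded.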

L1210 [17] = experiment: Tested for the ratio of treated and control against solid tumor murine L1210 leukemia 6.0 mg/kg per injection in experiment 1; T/C; assay type: functional, organism-based; settings: Mus musculus; summary of the method: as §4
L1210 [18] = experiment: Tested for the ratio of treated and control against solid tumor murine L1210 Pt-resistant leukemia 5.0 mg/kg per injection in experiment 2; T/C; assay type: functional, organism-based; settings: Mus musculus; summary of the method: as §4
Mus musculus [19] = experiment: Tested for the ratio of number of survivors / total number after 60 days at the dose of 10 mg/kg per injection against murine P388 Pt-resistant leukemia; assay type: functional, organism-based; summary of the method: as §1
Mus musculus [20] = experiment: Tested for in vivo weight change against murine B16 melanoma at the dose of 9.0 mg/kg per injection; assay type: functional, organism-based
Summary of the method: (§5)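 B6C3F1 (C57BL/6 × C3HF1) mice weighing 18–22 g received trocar tumor fragments SC on day 0. Compounds in 0.9% saline were given IP on a three-injection schedule, dosed by average cage weight. Weight change is the maximum treatment-related weight loss during the growth-delay assay.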

Mus musculus [21] = experiment: Tested for in vivo weight change against murine P388 Pt-resistant leukemia at the dose of 5.0 mg/kg per injection; assay type: functional, organism-based; summary of the method: as §3
Mus musculus [22] = experiment: Tested for the ratio of treated and control against solid tumor murine P388 Pt-resistant leukemia 5.0 mg/kg per injection; T/C; assay type: functional, organism-based; summary of the method: as §4
Mus musculus [23] = experiment: Tested for the ratio of treated and control against solid tumor murine P388 leukemia 10 mg/kg per injection; T/C; assay type: functional, organism-based; summary of the method: as §4
P388 [24] = experiment: Tested for in vitro growth inhibition against murine leukemia cell P388Pt4; assay type: functional, cell-based; settings: Mus musculus
P388 [25] = experiment: Tested for in vitro growth inhibition against murine leukemia cell P388S; assay type: functional, cell-based; settings: Mus musculus
P388 [26] = experiment: Tested for in vivo weight change against murine P388 leukemia at the dose of 5.0 mg/kg per injection; assay type: functional, organism-based; settings: Mus musculus; summary of the method: as §3
L1210 [27] = experiment: Tested for the ratio of number of survivors / total number after 60 days at the dose of 1.5 mg/kg per injection against murine L1210 Pt-resistant leukemia in experiment 1; assay type: functional, organism-based; settings: Mus musculus; summary of the method: as §1
L1210 [28] = experiment: Tested for median life span against solid tumor L1210 Pt-resistant leukemia at 3.0 mg/kg per injection in experiment 1; assay type: functional, organism-based; settings: Mus musculus; summary of the method: as §2
L1210 [29] = experiment: Tested for median life span against solid tumor L1210 leukemia at 1.5 mg/kg per injection in experiment 1; assay type: functional, organism-based; settings: Mus musculus; summary of the method: as §2
L1210 [30] = experiment: Tested for the ratio of number of survivors / total number after 60 days at the dose of 1.6 mg/kg per injection against murine L1210 Pt-resistant leukemia in experiment 2; assay type: functional, organism-based; settings: Mus musculus; summary of the method: as §1
L1210 [31] = experiment: Tested for the ratio of number of survivors / total number after 60 days at the dose of 3.0 mg/kg per injection against murine L1210 Pt-resistant leukemia in experiment 1; assay type: functional, organism-based; settings: Mus musculus; summary of the method: as §1
L1210 [32] = experiment: Tested for the ratio of treated and control against solid tumor murine L1210 Pt-resistant leukemia 1.6 mg/kg per injection in experiment 2; T/C; assay type: functional, organism-based; settings: Mus musculus; summary of the method: as §4
Mus musculus [33] = experiment: Tested for the ratio of number of survivors / total number after 60 days at the dose of 2.3 mg/kg per injection against murine P388 Pt-resistant leukemia; assay type: functional, organism-based; summary of the method: as §1
Mus musculus [34] = experiment: Tested for in vivo weight change against murine M5076 sarcoma at the dose of 4.0 mg/kg per injection; assay type: functional, organism-based; summary of the method: as §5
Mus musculus [35] = experiment: Tested for in vivo weight change against murine P388Pt-resistant leukemia at the dose of 2.3 mg/kg per injection; assay type: functional, organism-based; summary of the method: as §3
Mus musculus [36] = experiment: Tested for the ratio of number of survivors / total number after 60 days at the dose of 3.7 mg/kg per injection against murine P388 Pt-resistant leukemia; assay type: functional, organism-based; summary of the method: as §1
M5076 = experiment: Tested for net cell kill tumor burden reduction during therapy at the dose 4.0 mg/kg in M5076 sarcoma; assay type: functional, organism-based; set-up: dose 4 mg/kg; settings: Mus musculus
Mus musculus [37] = experiment: Tested for the ratio of treated and control against solid tumor murine P388 Pt-resistant leukemia 3.7 mg/kg per injection; T/C; assay type: functional, organism-based; summary of the method: as §4

## CISPLATIN
L1210 [1]
  ID50: 0.52 µg/mL
L1210 [2]
  ID50: 4.11 µg/mL
L1210 [3]
  Survivors: 0
L1210 [4]
  Survivors: 1
L1210 [5]
  Survivors: 0
L1210 [6]
  Survivors: 0
L1210 [7]
  Survivors: 0
L1210 [8]
  MLS: 12.4 days
L1210 [9]
  Survivors: 1
L1210 [10]
  Weight change: -3.7 g
L1210 [11]
  Weight change: -3.3 g
L1210 [12]
  ID50: 7.84 µg/mL
L1210 [13]
  MLS: 18.5 days
L1210 [14]
  MLS: 18.5 days
L1210 [15]
  ID50: 0.375 µg/mL
L1210 [16]
  Ratio: 172%
L1210 [17]
  Ratio: 175%
L1210 [18]
  Ratio: 107%
Mus musculus [19]
  Survivors: 0
Mus musculus [20]
  Weight change: -4.5 g
Mus musculus [21]
  Weight change: 1 g
Mus musculus [22]
  T/C: 132%
Mus musculus [23]
  T/C: 86%
P388 [24]
  ID50: 10 µg/mL
P388 [25]
  ID50: 0.128 µg/mL
P388 [26]
  Weight change: 0.2 g

## [Pt(cis-1,4-dach)CL2]
L1210 [27]
  60-day survivors: 0
L1210 [1]
  ID50: 1.08 µg/mL
L1210 [2]
  ID50: 0.663 µg/mL
L1210 [28]
  MLS: 17 days
L1210 [29]
  MLS: 23 days
L1210 [30]
  60-day survivors: 1
L1210 [31]
  60-day survivors: 2
L1210 [12]
  ID50: 1.21 µg/mL
L1210 [15]
  ID50: 0.248 µg/mL
L1210 [32]
  Ratio: 146%
Mus musculus [33]
  60-day survivors: 0
Mus musculus [34]
  Weight change: -5.5 g
Mus musculus [35]
  Weight change: -0.1 g
Mus musculus [36]
  Survivors: 0
M5076
  Log net cell kill: 0.6
Mus musculus [37]
  T/C: 177%
P388 [24]
  ID50: 1.43 µg/mL
P388 [25]
  ID50: 0.047 µg/mL
